How the values were obtained:
[1] = Antiproliferative activity against mouse primary astrocytes assessed as reduction in cell viability measured after 72 hrs by Celltiter-Glo luminescent assay; type: cell-based, Astrocyte
Outline: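 Primary astrocytes isolated from adult mouse brain by a previously reported method. 5.0×10^3 cells/well, compound as 1:4 serial DMSO dilutions, CellTiter-Glo viability at 72 h.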

[2] = target: T1, Anoctamin-1 (Mus musculus) (UniProt Q8BHY3); assay: (§1) Inhibition of GFP-fused mouse ANO1 channel expressed in HEK293A cells assessed as inhibition of ATP-induced channel current amplitude at membrane potential of +80 mV by patch clamp electrophysiology assay; type: cell-based; conditions: HEK293-A
T1 sequence (whole entry): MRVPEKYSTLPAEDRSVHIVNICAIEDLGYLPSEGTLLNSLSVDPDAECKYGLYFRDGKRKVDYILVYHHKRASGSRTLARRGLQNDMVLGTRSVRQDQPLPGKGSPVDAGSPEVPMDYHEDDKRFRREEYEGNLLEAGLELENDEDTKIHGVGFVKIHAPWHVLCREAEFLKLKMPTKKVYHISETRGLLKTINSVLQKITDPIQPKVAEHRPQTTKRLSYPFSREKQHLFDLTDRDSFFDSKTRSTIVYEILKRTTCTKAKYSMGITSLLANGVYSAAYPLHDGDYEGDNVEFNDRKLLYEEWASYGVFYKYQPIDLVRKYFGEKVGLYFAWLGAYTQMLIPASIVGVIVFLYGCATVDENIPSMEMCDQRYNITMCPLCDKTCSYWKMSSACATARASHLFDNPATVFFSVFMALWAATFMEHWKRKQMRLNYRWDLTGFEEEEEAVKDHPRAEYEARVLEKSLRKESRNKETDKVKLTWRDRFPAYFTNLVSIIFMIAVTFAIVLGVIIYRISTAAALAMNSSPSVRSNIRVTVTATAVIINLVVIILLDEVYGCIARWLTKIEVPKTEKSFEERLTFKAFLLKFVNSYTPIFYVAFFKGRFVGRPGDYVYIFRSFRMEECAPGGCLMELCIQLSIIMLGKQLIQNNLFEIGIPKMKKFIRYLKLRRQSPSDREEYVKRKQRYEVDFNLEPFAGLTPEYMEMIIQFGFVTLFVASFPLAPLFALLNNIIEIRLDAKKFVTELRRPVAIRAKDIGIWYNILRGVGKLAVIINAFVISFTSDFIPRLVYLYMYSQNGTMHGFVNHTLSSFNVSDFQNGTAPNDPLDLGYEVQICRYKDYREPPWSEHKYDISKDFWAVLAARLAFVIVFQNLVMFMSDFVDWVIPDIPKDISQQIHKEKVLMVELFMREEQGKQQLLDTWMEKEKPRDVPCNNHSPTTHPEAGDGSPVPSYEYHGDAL
Outline: (§2)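 Whole-cell recording at room temperature in HEK293A cells transfected with GFP-mANO1, GFP-mANO2 or GFP-mTTYH1. 1 s ramps from +80 to -80 mV, holding potential -10 mV. For ANO1/ANO2: pipette CsCl 146 mM with Ca-EGTA-NMDG, pH 7.3; bath NaCl-based, pH 7.3. For TTYH1: Tris-aspartate pipette (pH 7.2) and Tris-HCl bath (pH 7.4), with […] and BaCl2 added to block K+ channels, and hypotonic (220 mOsm/kg) bath. Washout recordings assessed reversibility.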

[3] = target: T2, Anoctamin-1 (Mus musculus, UniProt Q8BHY3); assay: as §1; type: cell-based, HEK293-A; outline: as §2
T2 sequence (Q8BHY3 whole entry): T1 sequence (whole entry)

[4] = tested on: U-251; assay: Inhibition of colony formation in human U251 cells at 10 uM incubated for 14 days by crystal violet dye based assay; type: functional; conditions: U-251, 336 h, time 14 day
Outline: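 Colonies stained 24 h with crystal violet in methanol/formaldehyde/PBS, washed, extracted with 10% acetic acid and read at A570 nm. Compared against DMSO control.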

[5] = target: T3, Anoctamin-1 (Homo sapiens, UniProt Q5XXA6); assay: Inhibition of human ANO1 channel expressed in HEK293 cells incubated for 10 mins by FLIPR assay; type: cell-based
T3 sequence (Q5XXA6 whole entry): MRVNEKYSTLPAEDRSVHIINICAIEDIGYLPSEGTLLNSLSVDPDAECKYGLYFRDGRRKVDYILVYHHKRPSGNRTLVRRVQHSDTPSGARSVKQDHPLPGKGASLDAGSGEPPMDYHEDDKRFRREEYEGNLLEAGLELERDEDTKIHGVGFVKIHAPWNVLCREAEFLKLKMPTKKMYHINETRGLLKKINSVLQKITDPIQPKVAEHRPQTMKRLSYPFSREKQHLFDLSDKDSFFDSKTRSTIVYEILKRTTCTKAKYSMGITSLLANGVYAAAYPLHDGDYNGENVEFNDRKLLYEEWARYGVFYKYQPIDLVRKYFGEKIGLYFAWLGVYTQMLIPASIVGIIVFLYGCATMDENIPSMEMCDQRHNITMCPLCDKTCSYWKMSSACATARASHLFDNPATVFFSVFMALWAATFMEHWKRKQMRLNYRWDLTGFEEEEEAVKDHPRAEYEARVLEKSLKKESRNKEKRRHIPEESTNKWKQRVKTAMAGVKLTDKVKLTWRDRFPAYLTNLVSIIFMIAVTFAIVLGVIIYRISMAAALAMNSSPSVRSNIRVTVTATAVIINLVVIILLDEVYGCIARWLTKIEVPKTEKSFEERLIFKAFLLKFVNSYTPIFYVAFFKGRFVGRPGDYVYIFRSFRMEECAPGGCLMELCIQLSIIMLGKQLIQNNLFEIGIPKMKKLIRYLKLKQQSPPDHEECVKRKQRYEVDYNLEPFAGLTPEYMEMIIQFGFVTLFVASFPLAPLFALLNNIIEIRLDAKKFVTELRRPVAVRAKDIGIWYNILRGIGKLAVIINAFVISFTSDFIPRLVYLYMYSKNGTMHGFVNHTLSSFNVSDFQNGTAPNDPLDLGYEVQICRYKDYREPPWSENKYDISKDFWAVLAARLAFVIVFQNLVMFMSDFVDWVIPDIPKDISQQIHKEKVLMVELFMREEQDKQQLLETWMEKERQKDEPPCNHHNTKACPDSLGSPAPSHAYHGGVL
Outline: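 HEK293 cells expressing human ANO1, 50,000 cells/well, plated overnight. Loaded with FLIPR Red membrane-potential dye in HEPES-buffered saline (pH 7.4) for 40-60 min at room temperature. Compound added for 10 min at room temperature, final DMSO 0.5%.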

[6] = tested on: U-251; assay: Inhibition of colony formation in human U251 cells incubated for 14 days by crystal violet dye based assay; type: functional, cell-based; conditions: dose 1-10 µM, time 14.0 day
Outline: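 U251 cells, 1.0×10^3 per well, treated with compound (1, 3 or 10 μM) for 2 weeks at 37 °C, 5% CO2. Colonies stained 24 h with crystal violet in methanol/formaldehyde/PBS, washed, extracted with 10% acetic acid and read at A570 nm. Compared against DMSO control.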

[7] = target: T4, Anoctamin-1 (Homo sapiens) (UniProt Q5XXA6); assay: Inhibition of ANO1 in human U251 cells assessed as inhibition of channel current at 10 uM by patch clamp electrophysiology assay; type: cell-based; conditions: U-251
T4 sequence (whole entry): T3 sequence (Q5XXA6 whole entry)
Outline: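 Endogenous ANO1 currents recorded by whole-cell patch clamp in U251 cells, room temperature. 1 s ramps from +80 to -80 mV, holding potential -10 mV. CsCl-based pipette with Ca-EGTA-NMDG (pH 7.3) and NaCl-based bath (pH 7.3).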

| SMILES | GI50 at 72 h [1] [nM] | inhibition [2] | IC50 [3] [nM] | inhibition at 10 µM [4] [%] | IC50 [5] [nM] | inhibition [6] | inhibition [7] [%] |
| --- | --- | --- | --- | --- | --- | --- | --- |
| NC(=O)c1c(NC(=S)NC(=O)c2ccc(Cl)cc2)sc2c1CCC2 | 45200 | Dose-dependent effect | 1750 | 96.4 | 2360 | Dose-dependent effect | 60 |
| CC(C)(C)C(=O)Nc1sc2c(c1C(N)=O)CCC(C(C)(C)C)C2 (centres undefined) | 94800 | Dose-dependent effect | 2560 | 96.6 | 3100 | Dose-dependent effect | 40 |

From ChEMBL document CHEMBL4706565, “Anti-glioma effects of 2-aminothiophene-3-carboxamide derivatives, ANO1 channel blockers” (Eur J Med Chem, 2020)
